# Experimental data published in ChEMBL document CHEMBL1128297, “Determination of receptor-ligand kinetic and equilibrium binding constants using surface plasmon resonance: application to the lck SH2 domain and phosphotyrosyl peptides” (J Med Chem, 1995).
# Legend:
# [1] = target: Tyrosine-protein kinase Lck (Homo sapiens) (UniProt P06239); experiment: Equilibrium constant for competitive binding to p56 lck SH2 domain by SPR after 3rd run
# How it was run: (§1)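 Injected at 5 μL/min over streptavidin chip bearing biotinylated EPQpYEEIPIA (500 nM loading); 10 mM HCl regeneration. Plateau RU vs peptide fitted by nonlinear regression (eq 15) for KS, KC fixed from direct binding.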
# [2] = target: Tyrosine-protein kinase Lck (Homo sapiens) (UniProt P06239); experiment: Equilibrium constant for competitive binding to p56 lck SH2 domain by SPR after 5th run; how it was run: as §1
# [3] = target: Tyrosine-protein kinase Lck (Homo sapiens) (UniProt P06239); experiment: Equilibrium constant for competitive binding to p56 lck SH2 domain by SPR after 2nd run; how it was run: as §1
# [4] = target: Tyrosine-protein kinase Lck (Homo sapiens) (UniProt P06239); experiment: Equilibrium constant for competitive binding to p56 lck SH2 domain by SPR after 4th run; how it was run: as §1
# [5] = target: Tyrosine-protein kinase Lck (Homo sapiens) (UniProt P06239); experiment: Equilibrium constant for competitive binding to p56 lck SH2 domain by SPR after 1st run; how it was run: as §1
# Sequence of Tyrosine-protein kinase Lck (Homo sapiens) (P06239 2-509 limits assumed): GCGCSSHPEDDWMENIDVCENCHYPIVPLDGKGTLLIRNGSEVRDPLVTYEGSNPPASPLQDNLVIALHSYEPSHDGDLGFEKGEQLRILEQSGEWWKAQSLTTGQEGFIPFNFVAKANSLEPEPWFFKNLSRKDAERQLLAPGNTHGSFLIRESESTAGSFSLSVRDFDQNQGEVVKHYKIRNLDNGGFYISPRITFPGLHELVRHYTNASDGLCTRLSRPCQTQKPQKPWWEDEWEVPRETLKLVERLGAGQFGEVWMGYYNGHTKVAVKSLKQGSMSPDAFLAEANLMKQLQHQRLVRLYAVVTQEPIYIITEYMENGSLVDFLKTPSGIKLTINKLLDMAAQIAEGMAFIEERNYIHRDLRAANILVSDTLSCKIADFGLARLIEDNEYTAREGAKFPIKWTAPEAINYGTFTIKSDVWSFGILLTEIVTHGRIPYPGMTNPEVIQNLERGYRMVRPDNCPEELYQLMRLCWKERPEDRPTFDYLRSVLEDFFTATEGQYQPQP
Ks [1] [nM],Ks [2] [µM],Ks [3] [nM],Ks [4] [nM],Ks [5] [nM],Structure (SMILES)
1220,2.85,982,1250,1320,CC[C@H](C)[C@H](NC(=O)[C@H](CCC(=O)O)NC(=O)CNC(=O)[C@H](Cc1ccc(OP(=O)(O)O)cc1)NC(=O)CNC(=O)[C@H](CCC(N)=O)NC(=O)[C@@H](N)CCC(=O)O)C(=O)N1CCC[C@@H]1C(=O)O
242,0.536,167,261,171,CC[C@H](C)[C@H](NC(=O)CNC(=O)[C@H](CCC(=O)O)NC(=O)[C@H](Cc1ccc(OP(=O)(O)O)cc1)NC(=O)[C@H](CCC(N)=O)NC(=O)CNC(=O)[C@@H](N)CCC(=O)O)C(=O)N1CCC[C@@H]1C(=O)O
908,2.16,916,938,833,NC(=O)CC[C@H](NC(=O)CNC(=O)[C@@H](N)CCC(=O)O)C(=O)N[C@@H](Cc1ccc(OP(=O)(O)O)cc1)C(=O)N[C@@H](CCC(=O)O)C(=O)N[C@@H](CCC(=O)O)C(=O)NCC(=O)N1CCC[C@@H]1C(=O)O
26.9,,22.8,27.8,14.4,CC[C@H](C)[C@H](NC(=O)[C@H](CCC(=O)O)NC(=O)[C@H](CCC(=O)O)NC(=O)[C@H](Cc1ccc(OP(=O)(O)O)cc1)NC(=O)[C@H](CCC(N)=O)NC(=O)CNC(=O)[C@@H](N)CCC(=O)O)C(=O)N1CCC[C@@H]1C(=O)O
